Source: PubChem
Shown are actives, neighbours in structure and some others; about 5.1% of the full set was active somewhere.
STAT1 inh: STAT1 signaling inhibition. NIH 3T3 STAT1-luciferase reporter, IFN-gamma, luminescence. 200,000 compounds, 0.35% hits. inhibition, % at 5.5 µM. AID 920;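 active = inhibition above a set limit, the mean inhibition across all tested compounds plus 3 SD, cut at about 34% in these data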;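 note: 0% = IFN-gamma with DMSO and 100% = IFN-gamma with 300 µM nifuroxazide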
STAT3 act: activators of IL-6 induced STAT3 signaling. U3A cells, IL-6 STAT3-luciferase reporter, luminescence; 100% = signal with IL-6 EC80 alone. activation (% of control), % at 5.6 µM. 190,000 compounds, 0.91% hits;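 active = activation above the screen-wide mean of compound activation plus 3 SD, cut at about 130% in these data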;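 note: 0% = background luminescence of wells with medium and substrate only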
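Material: STAT3-luciferase reporter U3A cells; Probe or stimulus: IL-6 (33 ng/mL); Incubation: compound pre-incubation 1 h before IL-6, then 6 h stimulation at 37 °C; Technique: luminescence from STAT3-driven luciferase reporter; Evaluation: % activation versus median of IL-6-stimulated wells; Controls: IL-6-only high control.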
STAT3 inh-1: reduces IL-6 driven STAT3 reporter signal; 190,000 compounds, 0.89% hits; U3A cells, IL-6 STAT3-luciferase reporter, luminescence; host cell line lacks STAT1; inhibition, % at 5.5 µM;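 active = inhibition above the mean inhibition across all screened compounds plus 3 SD, cut at about 44% in these data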;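 note: 0% = DMSO only wells and 100% = 100 µM nifuroxazide control wells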
APP 5'UTR act: APP 5'UTR luciferase reporter activation. SH-SY5Y APP 5'UTR luciferase reporter, luminescence; zero percent = DMSO vehicle wells. activation, % at 2 µM. 190,000 compounds, 1% hits;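 active = activation above a set limit, based on mean plus 3 SD of controls, cut at about 140% in these data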
NF-kB expr up: NF-kB expression increase, human neuronal cells; NF-kB reporter expression; active compounds read high; fold change at 12.5 µM; 190,000 compounds, 1.6% hits; AID 1239; in the data active = fold change above about 3.3
STAT1 act: increases IFN-gamma driven STAT1 reporter signal; NIH 3T3 STAT1-luciferase reporter, luminescence; 100% = IFN-gamma alone, no compound; 200,000 compounds, 2.6% hits; activation (% of control), % at 5.5 µM;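 active = activation above the screen-wide mean activation plus 3 SD, cut at about 130% in these data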;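 note: raw ratio to IFN-gamma control signal so 100% means no change and 0% no light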
STAT3 inh-2: STAT3 inhibition, confirmation assay | 1,200 compounds, 45% hits | AID 1265 | shares compounds with STAT3 inh-1 | inhibition, % at 5.7 µM | U3A cells, IL-6 STAT3 luciferase reporter, luminescence; cell line lacks STAT1;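 active = inhibition above the hit cutoff computed for the primary STAT3 screen, cut at about 44% in these data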;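 note: 0% = IL-6 plus DMSO and 100% = IL-6 plus nifuroxazide control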
NFkB inh 2: inhibits NF-kappaB, counter-screen to STAT3 inhibitors. inhibition, % at 5.7 µM. HEK293T NF-kB luciferase reporter, TNF-alpha induced. 1,200 compounds, 36% hits. shares compounds with STAT3 inh-1;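 active = inhibition above the mean of solvent-only control wells plus 3 SD, cutoff set per campaign, cut at about 13% in these data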;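 note: 0% = TNF-alpha with DMSO and 100% = TNF-alpha with MG high control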
STAT1 inh STAT3c: inhibits STAT1, counter-screen to STAT3 inhibitors; shares compounds with STAT3 inh-1; 1,200 compounds, 27% hits; NIH 3T3 STAT1-luciferase reporter, IFN-gamma induced, luminescence; inhibition, % at 5.7 µM; AID 1317;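 active = inhibition above the mean plus 3 SD of solvent-only control wells, limit set per screening run, cut at about 16% in these data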;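 note: 0% = DMSO with IFN-gamma and 100% = nifuroxazide control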
Active calls of the source: *.

What do the screens show for `Cc1nc(-c2coc3cc(O)c(C)cc3c2=O)cs1`?
STAT1 inh: 11; STAT3 act: 58; STAT3 inh-1: 53*; APP 5'UTR act: 142*; NF-kB expr up: 2.9; STAT1 act: 90; STAT3 inh-2: 28; NFkB inh 2: 0; STAT1 inh STAT3c: -80

What do the screens show for `COc1cc(OC)cc(C(=O)Nc2ccc(-c3nc4ccccc4o3)cc2)c1`?
STAT1 inh: 9; STAT3 act: 65; STAT3 inh-1: 46*; APP 5'UTR act: 3; NF-kB expr up: 0.44; STAT1 act: 92; STAT3 inh-2: 45*; NFkB inh 2: 3; STAT1 inh STAT3c: 12

How did N#Cc1cc2c(nc1Cl)CCCC2 do in these assays?
STAT1 inh: -3; STAT3 act: 102; STAT3 inh-1: -6; APP 5'UTR act: 12; NF-kB expr up: 1.1; STAT1 act: 103

Results for Cc1oc(/N=C/c2ccc3c(c2)OCO3)c(C#N)c1C ?
STAT1 inh: 2; STAT3 act: 117; STAT3 inh-1: -14; APP 5'UTR act: 12; NF-kB expr up: 0.98; STAT1 act: 98

Results for Cc1ccc(C(=O)N2CCN(S(C)(=O)=O)C2)cc1 ?
STAT1 inh: 3; STAT3 act: 105; STAT3 inh-1: 3; APP 5'UTR act: -4; NF-kB expr up: 1.1; STAT1 act: 98

Results for CCC(=O)N(NC1=NS(=O)(=O)c2ccccc21)S(=O)(=O)c1ccc(C)cc1 ?
STAT1 inh: 9; STAT3 act: 95; STAT3 inh-1: 10; APP 5'UTR act: 3; NF-kB expr up: 1.1; STAT1 act: 90

How did CCOC(=O)CC(C)(C)/C(C)=N/Nc1ccc([N+](=O)[O-])cc1[N+](=O)[O-] do in these assays?
STAT1 inh: 11; STAT3 act: 104; STAT3 inh-1: 0; APP 5'UTR act: -23; NF-kB expr up: 1.2; STAT1 act: 91

Results for CC(C)CC(NC(=O)c1ccc(C#CC(C)(C)O)s1)C(=O)O (stereo unspecified) ?
STAT1 inh: -1; STAT3 act: 93; STAT3 inh-1: 14; APP 5'UTR act: 3; NF-kB expr up: 1; STAT1 act: 99

What do the screens show for `O=C1C(c2ccnc3ccccc23)=C(O)c2ccccc21`?
STAT1 inh: 7; STAT3 act: 63; STAT3 inh-1: 48*; APP 5'UTR act: 183*; NF-kB expr up: 3; STAT1 act: 94; STAT3 inh-2: 9; NFkB inh 2: 38*; STAT1 inh STAT3c: -30

How did CC(=O)C1=C(O)C(=O)N(CCc2ccccc2)C1c1ccccc1[N+](=O)[O-] (stereo unspecified) do in these assays?
STAT1 inh: 5; STAT3 act: 120; STAT3 inh-1: -27; APP 5'UTR act: -1; NF-kB expr up: 0.94; STAT1 act: 96

Results for CCC(=O)c1ccc(OCc2ccc(C(=O)c3ccccc3)cc2)cc1 ?
STAT1 inh: 27; STAT3 act: 62; STAT3 inh-1: 50*; APP 5'UTR act: -2; NF-kB expr up: 0.87; STAT1 act: 73; STAT3 inh-2: 43; NFkB inh 2: 8; STAT1 inh STAT3c: 19*

What do the screens show for `CC(=O)Nc1ccccc1OCC(=O)c1cc(C)n(Cc2cccs2)c1C`?
STAT1 inh: 7; STAT3 act: 37; STAT3 inh-1: 79*; APP 5'UTR act: 17; NF-kB expr up: 0.47; STAT1 act: 95; STAT3 inh-2: 84*; NFkB inh 2: 27*; STAT1 inh STAT3c: -16

Results for CCOc1ncccc1C(=O)OCC(=O)Nc1ccc(-c2nc3ccc(C)cc3s2)cc1 ?
STAT1 inh: -19; STAT3 act: 39; STAT3 inh-1: 72*; APP 5'UTR act: 164*; NF-kB expr up: 3.5*; STAT1 act: 117; STAT3 inh-2: 46*; NFkB inh 2: -20; STAT1 inh STAT3c: -25

Results for COc1ccc2c(=O)c(-c3nc(C)cs3)coc2c1 ?
STAT1 inh: -16; STAT3 act: 59; STAT3 inh-1: 51*; APP 5'UTR act: 97; NF-kB expr up: 5.9*; STAT1 act: 120; STAT3 inh-2: 4; NFkB inh 2: -17; STAT1 inh STAT3c: -103

How did CCc1cccc(N(C(=O)c2csnn2)C(C(=O)NC(C)(C)C)c2ccncc2)c1 (stereo unspecified) do in these assays?
STAT1 inh: -9; STAT3 act: 104; STAT3 inh-1: -2; APP 5'UTR act: -1; NF-kB expr up: 1.6; STAT1 act: 107

What do the screens show for `CC(=O)N1CCc2cc(S(=O)(=O)Nc3cccc(C(F)(F)F)c3)ccc21`?
STAT1 inh: 21; STAT3 act: 63; STAT3 inh-1: 44*; APP 5'UTR act: -21; NF-kB expr up: 0.55; STAT1 act: 81; STAT3 inh-2: 39; NFkB inh 2: 2; STAT1 inh STAT3c: 19*

Results for COc1ccc(CC(=O)Nc2ccc(-c3noc(COc4ccccc4C)n3)cc2)cc1 ?
STAT1 inh: 4; STAT3 act: 91; STAT3 inh-1: 15; APP 5'UTR act: -4; NF-kB expr up: 1; STAT1 act: 95

How did O=C(/C=C/c1ccc(Cl)cc1Cl)Nc1cccc(S(=O)(=O)NC2=NCCC2)c1 do in these assays?
STAT1 inh: 22; STAT3 act: 57; STAT3 inh-1: 52*; APP 5'UTR act: 79; NF-kB expr up: 7.2*; STAT1 act: 78; STAT3 inh-2: 33; NFkB inh 2: 6; STAT1 inh STAT3c: -5

Results for COc1ccc(/C=N/Nc2nncc3ccccc23)cc1 ?
STAT1 inh: -22; STAT3 act: 45; STAT3 inh-1: 64*; APP 5'UTR act: 188*; NF-kB expr up: 3.1; STAT1 act: 120; STAT3 inh-2: 71*; NFkB inh 2: 51*; STAT1 inh STAT3c: 33*

What do the screens show for `O=C(CC(Nc1ccccc1Cl)C(=O)O)c1ccccc1` (stereo unspecified)?
STAT1 inh: -31; STAT3 act: 49; STAT3 inh-1: 62*; APP 5'UTR act: 172*; NF-kB expr up: 0.61; STAT1 act: 127; STAT3 inh-2: 16; NFkB inh 2: -41; STAT1 inh STAT3c: -131

What do the screens show for `CN(C)/C=C1/Oc2c(ccc3ccccc23)C1=O`?
STAT1 inh: -10; STAT3 act: 84; STAT3 inh-1: 22; APP 5'UTR act: 1; NF-kB expr up: 1.6; STAT1 act: 109
